The source of these data is ChEMBL document CHEMBL2375316, “Neocosmospora sp.-derived resorcylic acid lactones with in vitro binding affinity for human opioid and cannabinoid receptors” (J Nat Prod, 2013).

Experiment [1] deals with Mu-type opioid receptor (Homo sapiens) (UniProt P35372). The following applies: CHO-K1, at 10 µM.
Experiment [2] concerns the target Kappa-type opioid receptor (Homo sapiens) (UniProt P41145). The following applies: CHO-K1, at 10 µM.
Experiment [3] concerns the target T1, Delta-type opioid receptor (Homo sapiens, UniProt P41143). As to the kind of experiment: Displacement of [3H]-enkephalin from human delta opioid receptor transfected in CHOK1 cells at 10 uM after 60 mins relative to control. The class given is cell-based. The following applies: CHO-K1. (In general: In a radioligand displacement assay an active substance lowers the binding of a labelled ligand.)

The target of experiment [4] is Cannabinoid receptor 1 (Homo sapiens) (UniProt P21554). The experiment is described as follows: Displacement of [3H]-CP55940 from human recombinant CB1 receptor transfected in HEK293 cells at 10 uM after 90 mins relative to control. It counts as cell-based.
Experiment [5] concerns the target Cannabinoid receptor 2 (Homo sapiens) (UniProt P34972). As to the kind of experiment: Displacement of [3H]-CP55940 from human recombinant CB2 receptor transfected in HEK293 cells at 10 uM after 90 mins relative to control. It counts as cell-based.
Experiment [6] deals with T1, Delta-type opioid receptor. The experiment is described as follows: Agonist activity at human delta opioid receptor transfected in CHOK1 cells after 60 mins by [35S]GTPgammaS binding assay. For orientation: Binding of GTPγS marks nucleotide exchange on a G protein.
In experiment [7] the target is T1, Delta-type opioid receptor. The experiment is described as follows: Displacement of [3H]-enkephalin from human delta opioid receptor transfected in CHOK1 cells after 60 mins. The class given is cell-based, CHO-K1.
Experiment [8] concerns the target T1, Delta-type opioid receptor. As to the kind of experiment: Agonist activity at human delta opioid receptor transfected in CHOK1 cells after 60 mins by [35S]GTPgammaS binding assay relative to control. The class given is functional, cell-based. The following applies: CHO-K1. Summed up:
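[35S]GTPγS functional assay on membranes from CHO-K1 cells stably expressing δ-opioid receptor; diluted compound incubated with membrane at predetermined protein level plus 0.05 nM [35S]GTPγS, 60 min at room temperature. Terminated by vacuum filtration through GF/C filters, 10 washes 50 mM Tris-HCl pH 7.4, scintillation counting. Basal binding defined as binding with GTPγS buffers.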

Sequence of Cannabinoid receptor 2 (Homo sapiens) (P34972 whole entry): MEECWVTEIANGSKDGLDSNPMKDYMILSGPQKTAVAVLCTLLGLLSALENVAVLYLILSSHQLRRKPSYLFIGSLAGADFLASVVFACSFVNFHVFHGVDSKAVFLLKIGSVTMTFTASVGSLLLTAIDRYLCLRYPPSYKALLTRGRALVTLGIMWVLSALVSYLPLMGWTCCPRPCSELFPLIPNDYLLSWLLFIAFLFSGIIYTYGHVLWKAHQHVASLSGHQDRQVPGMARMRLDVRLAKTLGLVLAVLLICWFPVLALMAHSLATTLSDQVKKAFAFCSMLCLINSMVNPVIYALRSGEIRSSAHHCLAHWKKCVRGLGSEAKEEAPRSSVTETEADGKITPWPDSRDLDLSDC
Sequence of Cannabinoid receptor 1 (Homo sapiens) (P21554 whole entry): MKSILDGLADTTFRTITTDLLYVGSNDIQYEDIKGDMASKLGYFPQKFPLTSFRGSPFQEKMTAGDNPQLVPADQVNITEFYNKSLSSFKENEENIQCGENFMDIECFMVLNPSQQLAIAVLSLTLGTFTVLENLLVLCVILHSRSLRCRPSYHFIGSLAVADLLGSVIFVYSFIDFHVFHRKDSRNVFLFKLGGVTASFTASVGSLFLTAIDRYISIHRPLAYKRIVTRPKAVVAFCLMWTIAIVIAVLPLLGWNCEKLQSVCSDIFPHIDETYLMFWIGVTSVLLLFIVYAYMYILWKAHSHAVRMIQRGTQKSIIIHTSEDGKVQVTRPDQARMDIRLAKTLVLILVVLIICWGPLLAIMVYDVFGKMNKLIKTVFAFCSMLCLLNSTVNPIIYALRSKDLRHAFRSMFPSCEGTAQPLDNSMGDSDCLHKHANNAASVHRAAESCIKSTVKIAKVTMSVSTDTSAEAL
Sequence of Kappa-type opioid receptor (Homo sapiens) (P41145 whole entry): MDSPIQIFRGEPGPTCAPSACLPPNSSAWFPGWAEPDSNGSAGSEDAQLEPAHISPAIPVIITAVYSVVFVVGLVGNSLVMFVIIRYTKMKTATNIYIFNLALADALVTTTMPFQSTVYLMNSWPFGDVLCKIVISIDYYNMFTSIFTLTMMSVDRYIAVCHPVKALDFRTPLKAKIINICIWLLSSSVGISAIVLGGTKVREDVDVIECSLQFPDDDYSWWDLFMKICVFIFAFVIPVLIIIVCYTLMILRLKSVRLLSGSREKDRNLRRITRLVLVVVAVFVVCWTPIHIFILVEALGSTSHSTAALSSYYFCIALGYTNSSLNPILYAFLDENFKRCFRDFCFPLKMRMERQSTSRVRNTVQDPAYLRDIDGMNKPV
T1 sequence (P41143 whole entry): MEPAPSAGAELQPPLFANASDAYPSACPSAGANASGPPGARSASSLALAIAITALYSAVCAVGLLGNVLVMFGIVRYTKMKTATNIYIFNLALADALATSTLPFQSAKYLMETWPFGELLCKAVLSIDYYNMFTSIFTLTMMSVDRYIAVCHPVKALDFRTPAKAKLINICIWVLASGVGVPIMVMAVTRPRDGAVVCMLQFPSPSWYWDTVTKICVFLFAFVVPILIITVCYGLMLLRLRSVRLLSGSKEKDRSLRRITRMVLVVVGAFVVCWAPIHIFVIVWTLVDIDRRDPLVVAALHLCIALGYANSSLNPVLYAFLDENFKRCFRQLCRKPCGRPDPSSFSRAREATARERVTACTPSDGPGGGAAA
Sequence of Mu-type opioid receptor (Homo sapiens) (P35372 whole entry): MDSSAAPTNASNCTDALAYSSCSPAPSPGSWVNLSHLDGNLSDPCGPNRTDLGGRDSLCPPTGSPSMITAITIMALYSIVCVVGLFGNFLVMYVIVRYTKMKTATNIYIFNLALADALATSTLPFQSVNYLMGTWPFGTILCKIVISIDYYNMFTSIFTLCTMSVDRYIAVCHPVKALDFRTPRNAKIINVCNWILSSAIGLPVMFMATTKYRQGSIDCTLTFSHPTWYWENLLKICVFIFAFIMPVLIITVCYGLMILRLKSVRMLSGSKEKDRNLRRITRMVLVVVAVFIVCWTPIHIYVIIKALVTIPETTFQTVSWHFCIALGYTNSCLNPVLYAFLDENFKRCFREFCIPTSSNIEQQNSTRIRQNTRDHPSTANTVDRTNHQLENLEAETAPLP

As to `C[C@@H]1C/C=C/CCCCC(=O)Cc2cc(O)cc(O)c2C(=O)O1`, the inhibition was 8.7% in experiment [1], 24.7% in experiment [2] and 45.7% in experiment [3].

With `C[C@@H]1CCCC(=O)CCCC(=O)Cc2cc(O)cc(O)c2C(=O)O1`, the inhibition is 47.4% in experiment [4], 41.3% in experiment [1], 8.1% in experiment [2] and 27.7% in experiment [5].

With `COc1cc(O)c2c(c1)CC(=O)CCCC/C=C/C[C@@H](C)OC2=O`, the inhibition in experiment [1] came out at 22.4%; in experiment [2], 11.4%; in experiment [3] it was 44.7%; in experiment [5], 44.5%.

For `C[C@@H]1C[C@H]2O[C@@H]2/C=C\C=C\C(=O)Cc2c(Cl)c(O)cc(O)c2C(=O)O1`, the results for the inhibition in experiment [4], in experiment [1] and in experiment [5] were 30.7%, 84.9% and 13%, respectively.

For `COc1cc(O)c2c(c1)CC(=O)CCCC(=O)CCC[C@@H](C)OC2=O`, the inhibition in experiment [1] turned out to be 24%; in experiment [2], 32.7%; in experiment [3], 54.9%; in experiment [5], 46.3%. Besides, the response in experiment [6] was half-maximal at 0.239 µM (EC50). In experiment [7], the IC50 amounted to 14.6 µM. In experiment [7], the Ki was 7.31 µM. This compound returned an Emax in experiment [8] of 2400%.

In the case of `CCCCCCC(C)(C)c1ccc([C@@H]2C[C@H](O)CC[C@H]2CCCO)c(O)c1`, the inhibition was 88.8% in experiment [4] and 90.3% in experiment [5].

In general, inhibition refers to the percentage by which the read-out fell short of the control. For orientation: EC50 means the concentration that produces a half-maximal response. Lower therefore signals an effect from little substance. What is called IC50 is the point on the concentration scale where inhibition reaches its midpoint. What is called Ki is the equilibrium dissociation constant of an inhibitor or competing ligand from its target. Higher therefore signals a looser hold on the target. A word on the Emax: it is the greatest response seen or fitted, relative to the assay's reference.
